In the library only some 0.42% were active in any assay of this set; here they are far more common.
FXIa inh – inhibitors of human coagulation factor XIa; P03951; purified human FXIa, fluorogenic AMC substrate cleavage; inhibition, % at 10 µM; 0.3% of 33,000 active; AID 687;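 active = inhibition above 40% in the primary screen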;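 note: 0% = enzyme without compound and 100% = blank wells lacking enzyme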
FXIIa inh – inhibitors of human coagulation factor XIIa; 0.2% of 33,000 active; inhibition, % at 10 µM; P00748; AID 701; purified human FXIIa, AMC substrate fluorescence, 2 h; in the data active = inhibition above about 30%;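 note: 0% = enzyme with vehicle only and 100% = no enzyme blank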
Yeast growth tox – Inhibitors of S. cerevisiae growth, toxicity; S. cerevisiae wild-type growth, A595 turbidity, 16 h; growth inhibition, % at 25 µM (by protocol); 0.3% of 30,000 active;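 active = mutant and wild-type yeast strains alike exhibit over 30% growth inhibition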;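 note: 0% = untreated cell controls and 100% = YPD media blanks without cells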
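Schedule: 16 h growth with compound, 30 °C. System: yeast, wild-type or eIF2Bepsilon-R284H mutant. Doses: one dose, 25 µM compound[…]. Buffer or medium: YPD. Signal: turbidity measured as absorbance at 595 nm. Read-out basis: growth inhibition (%) versus cell controls and blanks.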
Active calls of the source: *; x = no result given.

SMILES | FXIa inh | FXIIa inh | Yeast growth tox
CCC(=NCCCn1ccnc1)c1c(O)n(Cc2ccccc2)c(=O)[nH]c1=O | -6.2 | 6.6 | x
ON1C2CCCCC2N(O)C1c1ccccc1 (configuration not stated) | 6.7 | 1.3 | 26.1
CN1CCC(OC(=O)C2c3ccccc3Oc3ccccc32)CC1 | 0.3 | 2.2 | x
CCCc1nc2ccccc2c(=O)n1-c1ccc(OC)cc1 | 42.4* | 1.4 | x
COP(=O)(OC)C1(Nc2ccc(C)cc2)CCCCC1 | 17.2 | -9.0 | 49.2*
CCC(CC)C(=O)NC1CCSC1=O (configuration not stated) | 2.8 | 6.1 | 4.1
CCOC(=O)c1c(C)n(Cc2ccccc2)c2ccc(OCC(O)Cn3nc(C)cc3C)cc12 (configuration not stated) | 100.7* | -15.0 | -19.3
CCCc1nc2ccccc2c(=O)n1-c1ccccc1OC | x | x | 2.8
CCN1CCN(CC(=O)c2c(C)n(Cc3ccccc3)c3ccc(OC)cc23)CC1 | -6.2 | 7.7 | 6.5

Source: PubChem BioAssay
